Published values gathered from unrelated publications.
Protocols differ between the studies behind these lines.
SLC47A2: Multidrug and toxin extrusion protein 2 (SLC47A2, Homo sapiens, UniProt Q86VL8)
ABCB1: ATP-dependent translocase ABCB1 (ABCB1, Homo sapiens, UniProt P08183)

| Structure (SMILES) | target | assay | system | conditions | measurement | value |
| --- | --- | --- | --- | --- | --- | --- |
| CN(C(=O)n1cnc(-c2ccc[n+]([O-])c2)c1)C1CCCCC1 | SLC47A2 | transporter uptake, inhibitor | MDCK-II | 0.3 µg/mL | inhibition | 12% |
| O=C(O)CSc1nnc(Br)n1-c1ccc(C2CC2)c2ccccc12 | SLC47A2 | transporter uptake, inhibitor | HEK293 | 100 µM, 2 min | inhibition | -9% |
| Cc1cc(Nc2ncnc3ccc(NC4=NC(C)(C)CO4)cc23)ccc1Oc1ccn2ncnc2c1 | ABCB1 |  | MDCK-MDR1, Caco-2 | 1 µM, 1 h, pH 7.4 | efflux ratio | 9.48 |
| C=C[C@H]1C[N@@]2CC[C@H]1C[C@@H]2[C@@H](O)c1ccnc2ccc(OC)cc12 | ABCB1 |  | MDCK-MDR1 | 5 µM | Papp A→B | 13.1 ×10⁻⁶ cm/s |
| CC1(C)CCC2(CC1)N[C@@H](C(=O)N[C@@H]1CC[C@@H](C(N)=O)OC1)[C@H](c1ccnc(Cl)c1F)[C@]21C(=O)Nc2cc(Cl)ccc21 | ABCB1 |  | Caco-2 | 1 µM, 2 h | efflux ratio | 16.1 |
| C[C@]12CCCN1CC1=NNC(=O)c3cc(F)cc4[nH]c2c1c34 | ABCB1 |  | MDCK-MDR1 | 10 µM | Papp B→A | 41.2 ×10⁻⁶ cm/s |
| C[C@H]1O[C@@H](O[C@H]2[C@@H](O)C[C@H](O[C@H]3[C@@H](O)C[C@H](O[C@H]4CC[C@@]5(C)[C@H](CC[C@@H]6[C@@H]5C[C@@H](O)[C@]5(C)[C@@H](C7=CC(=O)OC7)CC[C@]65O)C4)O[C@@H]3C)O[C@@H]2C)C[C@H](O)[C@@H]1O | ABCB1 |  | human, plasma | oral, 0.5 mg | Cmax | 1.99 ng/mL |
| COCCc1ccc(OCC(O)CNC(C)C)cc1 (stereo not drawn) | ABCB1 |  | MDCK-MDR1 | 5 µM | Papp A→B | 32.1 ×10⁻⁶ cm/s |
| Cc1ccc(C(=O)N2CCOC[C@H]2Cc2cccc(-n3nccn3)c2)c(-n2nccn2)c1 | Cytochrome P450 2A6 (CYP2A6, Homo sapiens, UniProt P11509) | enzyme activity, inhibitor | human, liver microsomes | 100 µM | inhibition | 19% |
